{
  "source": "paper PMC8771160",
  "about": "(Oncology Reports, 2022)",
  "key": {"[1]": {"test_system": "influenza virus endonuclease", "settings": "cited from earlier work"}, "HCV NS5B": {"test_system": "HCV NS5B", "settings": "cited from earlier work"}, "[2]": {"test_system": "KSHV-uninfected B cell lines", "assay": "Cell proliferation assay, KSHV-uninfected B cell lines as a group", "assay_type": "cell-based", "settings": "6.25 and 12.5 µM, 24 h", "how_it_was_run": "(§1)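 PEL lines, KSHV-negative B-lymphoma lines or PBMCs were seeded at 1×10^4 cells/well and cultured with or without test compound at 37°C for 24 h. Cell Count Reagent SF was added (10 µl to 90 µl suspension) for 2 h at 37°C, and OD was read at 450 nm. Viability is expressed as % of untreated cells.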"}, "HIV RT": {"test_system": "HIV RT", "settings": "cited from earlier work"}, "BC3": {"test_system": "BC3", "assay": "Cell proliferation assay", "assay_type": "cell-based", "settings": "KSHV (+) cell line BC3, 24 h", "how_it_was_run": "as §1"}, "BCBL1": {"test_system": "BCBL1", "assay": "Cell proliferation assay", "assay_type": "cell-based", "settings": "KSHV (+) cell line BCBL1, 24 h", "how_it_was_run": "as §1"}, "Ramos": {"test_system": "Ramos", "assay": "Cell proliferation assay", "assay_type": "cell-based", "settings": "KSHV (−) cell line Ramos, 24 h", "how_it_was_run": "as §1"}, "DG75": {"test_system": "DG75", "assay": "Cell proliferation assay", "assay_type": "cell-based", "settings": "KSHV (−) cell line DG75, 24 h", "how_it_was_run": "as §1"}, "HBL6": {"test_system": "HBL6", "assay": "Cell proliferation assay", "assay_type": "cell-based", "settings": "KSHV (+) cell line HBL6, 24 h", "how_it_was_run": "as §1"}, "[3]": {"test_system": "cancer cell proliferation", "settings": "cited from earlier work"}},
  "data": [
    {"substance": "1,1,1′,1′-tetramethyl [60]fullerenodipyrrolidinium diiodide [Derivative #1]", "values": [
      {"measurement": "influenza virus endonuclease inhibitory activity", "setting": "[1]", "value": "inhibitory activities"},
      {"measurement": "HCV NS5B inhibitory activity", "setting": "HCV NS5B", "value": "inhibiting"},
      {"measurement": "viability of DG75 and Ramos cells compared with the controls", "setting": "[2]", "value": "increased the viability"},
      {"measurement": "HIV RT inhibitory activity", "setting": "HIV RT", "value": "displayed HIV RT inhibitory activity"},
      {"measurement": "CC50", "setting": "BC3", "value": 15.5, "unit": "µM"},
      {"measurement": "CC50", "setting": "BCBL1", "value": "> 25", "unit": "µM"},
      {"measurement": "CC50", "setting": "Ramos", "value": 24.9, "unit": "µM"},
      {"measurement": "CC50", "setting": "DG75", "value": 23.4, "unit": "µM"},
      {"measurement": "CC50", "setting": "HBL6", "value": 19.7, "unit": "µM"},
      {"measurement": "cancer cell proliferation", "setting": "[3]", "value": "suppressed cancer cell proliferation"}
    ]}
  ]
}
